Laboratory results reported in ChEMBL document CHEMBL5058577, “EUbOPEN Chemogenomics Library 2 (Multiplex)” (2022).

System: Fibroblast
Assay: Multiplex assay against human fibroblast
Assay type: toxicity, cell-based
In short: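 Tubulin, mitochondrial-mass and membrane-permeability phenotypes are per cents of healthy-nucleus cells. Cells were gated by CellPathfinder machine learning into Hoechst high-intensity objects or normal cells, normal cells into healthy, pyknosed or fragmented nuclei, and pyknosed cells into mitotic or apoptotic. Before that, live cells stained at seeding with Hoechst33342, BioTracker Green Microtubule Cytoskeleton Dye, MitoTracker Red and Annexin V Alexa Fluor 680 were imaged on a CQ1 microscope at 37°C and 5% CO2 after compound addition.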

[1] = 12 h, 1 µM, compound concentration 1 uM, replicate 1
[2] = 12 h, 1 µM, compound concentration 1 uM, replicate 2
[3] = 12 h, 10 µM, compound concentration 10 uM, replicate 1
[4] = 12 h, 10 µM, compound concentration 10 uM, replicate 2
[5] = 24 h, 1 µM, compound concentration 1 uM, replicate 1
[6] = 24 h, 1 µM, compound concentration 1 uM, replicate 2
[7] = 24 h, 10 µM, compound concentration 10 uM, replicate 1
[8] = 24 h, 10 µM, compound concentration 10 uM, replicate 2
[9] = 48 h, 1 µM, compound concentration 1 uM, replicate 1
[10] = 48 h, 1 µM, compound concentration 1 uM, replicate 2
[11] = 48 h, 10 µM, compound concentration 10 uM, replicate 1
[12] = 48 h, 10 µM, compound concentration 10 uM, replicate 2

SMILES: COc1ccccc1N1CCN(C[C@@H](C(=O)NC(C)(C)C)c2ccccc2)CC1.Cl.Cl
- Population Apoptotic (%) [1]: 43%
- Population Fragmented Nuclei (%) [1]: 12%
- Population Healthy Nuclei (%) [1]: 70%
- Population Hoechst High Intensity Objects (%) [1]: 2%
- Population Membrane Permeable-Phenotype (%) [1]: 0%
- Population Mitochondria Different-Phenotype (%) [1]: 8%
- Population Mitotic Cells (%) [1]: 56%
- Population Normal (%) [1]: 97%
- Population Pyknosed Nuclei (%) [1]: 16%
- Population Tubulin-Different-Phenotype (%) [1]: 37%
- Total Cell Count [1]: 141
- Population Apoptotic (%) [2]: 40%
- Population Fragmented Nuclei (%) [2]: 25%
- Population Healthy Nuclei (%) [2]: 43%
- Population Hoechst High Intensity Objects (%) [2]: 5%
- Population Mitochondria Different-Phenotype (%) [2]: 4%
- Population Mitotic Cells (%) [2]: 60%
- Population Normal (%) [2]: 94%
- Population Pyknosed Nuclei (%) [2]: 30%
- Population Tubulin-Different-Phenotype (%) [2]: 43%
- Total Cell Count [2]: 155
- Population Apoptotic (%) [3]: 50%
- Population Fragmented Nuclei (%) [3]: 20%
- Population Healthy Nuclei (%) [3]: 59%
- Population Hoechst High Intensity Objects (%) [3]: 5%
- Population Membrane Permeable-Phenotype (%) [3]: 1%
- Population Mitochondria Different-Phenotype (%) [3]: 20%
- Population Mitotic Cells (%) [3]: 50%
- Population Normal (%) [3]: 94%
- Population Pyknosed Nuclei (%) [3]: 20%
- Population Tubulin-Different-Phenotype (%) [3]: 66%
- Total Cell Count [3]: 134
- Population Apoptotic (%) [4]: 48%
- Population Fragmented Nuclei (%) [4]: 32%
- Population Healthy Nuclei (%) [4]: 42%
- Population Membrane Permeable-Phenotype (%) [4]: 6%
- Population Mitochondria Different-Phenotype (%) [4]: 12%
- Population Mitotic Cells (%) [4]: 51%
- Population Pyknosed Nuclei (%) [4]: 24%
- Population Tubulin-Different-Phenotype (%) [4]: 70%
- Total Cell Count [4]: 116
- Population Apoptotic (%) [5]: 50%
- Population Fragmented Nuclei (%) [5]: 12%
- Population Healthy Nuclei (%) [5]: 73%
- Population Hoechst High Intensity Objects (%) [5]: 2%
- Population Membrane Permeable-Phenotype (%) [5]: 0%
- Population Mitochondria Different-Phenotype (%) [5]: 15%
- Population Mitotic Cells (%) [5]: 50%
- Population Normal (%) [5]: 97%
- Population Pyknosed Nuclei (%) [5]: 14%
- Population Tubulin-Different-Phenotype (%) [5]: 32%
- Total Cell Count [5]: 143
- Population Fragmented Nuclei (%) [6]: 24%
- Population Healthy Nuclei (%) [6]: 55%
- Population Hoechst High Intensity Objects (%) [6]: 3%
- Population Membrane Permeable-Phenotype (%) [6]: 8%
- Population Mitochondria Different-Phenotype (%) [6]: 3%
- Population Normal (%) [6]: 96%
- Population Pyknosed Nuclei (%) [6]: 19%
- Population Tubulin-Different-Phenotype (%) [6]: 50%
- Total Cell Count [6]: 151
- Population Apoptotic (%) [7]: 83%
- Population Fragmented Nuclei (%) [7]: 19%
- Population Healthy Nuclei (%) [7]: 65%
- Population Hoechst High Intensity Objects (%) [7]: 8%
- Population Membrane Permeable-Phenotype (%) [7]: 0%
- Population Mitochondria Different-Phenotype (%) [7]: 37%
- Population Mitotic Cells (%) [7]: 16%
- Population Normal (%) [7]: 91%
- Population Pyknosed Nuclei (%) [7]: 14%
- Population Tubulin-Different-Phenotype (%) [7]: 63%
- Total Cell Count [7]: 132
- Population Apoptotic (%) [8]: 40%
- Population Fragmented Nuclei (%) [8]: 39%
- Population Healthy Nuclei (%) [8]: 41%
- Population Hoechst High Intensity Objects (%) [8]: 3%
- Population Membrane Permeable-Phenotype (%) [8]: 8%
- Population Mitochondria Different-Phenotype (%) [8]: 8%
- Population Mitotic Cells (%) [8]: 59%
- Population Normal (%) [8]: 96%
- Population Pyknosed Nuclei (%) [8]: 19%
- Population Tubulin-Different-Phenotype (%) [8]: 76%
- Total Cell Count [8]: 116
- Population Apoptotic (%) [9]: 84%
- Population Fragmented Nuclei (%) [9]: 18%
- Population Healthy Nuclei (%) [9]: 71%
- Population Hoechst High Intensity Objects (%) [9]: 5%
- Population Membrane Permeable-Phenotype (%) [9]: 1%
- Population Mitochondria Different-Phenotype (%) [9]: 12%
- Population Mitotic Cells (%) [9]: 15%
- Population Normal (%) [9]: 94%
- Population Pyknosed Nuclei (%) [9]: 10%
- Population Tubulin-Different-Phenotype (%) [9]: 34%
- Total Cell Count [9]: 138
- Population Apoptotic (%) [10]: 60%
- Population Fragmented Nuclei (%) [10]: 31%
- Population Healthy Nuclei (%) [10]: 52%
- Population Membrane Permeable-Phenotype (%) [10]: 5%
- Population Mitochondria Different-Phenotype (%) [10]: 5%
- Population Mitotic Cells (%) [10]: 40%
- Population Pyknosed Nuclei (%) [10]: 15%
- Population Tubulin-Different-Phenotype (%) [10]: 56%
- Total Cell Count [10]: 171
- Population Apoptotic (%) [11]: 84%
- Population Fragmented Nuclei (%) [11]: 18%
- Population Healthy Nuclei (%) [11]: 63%
- Population Hoechst High Intensity Objects (%) [11]: 14%
- Population Membrane Permeable-Phenotype (%) [11]: 0%
- Population Mitochondria Different-Phenotype (%) [11]: 34%
- Population Mitotic Cells (%) [11]: 15%
- Population Normal (%) [11]: 85%
- Population Pyknosed Nuclei (%) [11]: 18%
- Population Tubulin-Different-Phenotype (%) [11]: 65%
- Total Cell Count [11]: 122
- Population Apoptotic (%) [12]: 44%
- Population Fragmented Nuclei (%) [12]: 50%
- Population Healthy Nuclei (%) [12]: 41%
- Population Hoechst High Intensity Objects (%) [12]: 3%
- Population Membrane Permeable-Phenotype (%) [12]: 8%
- Population Mitochondria Different-Phenotype (%) [12]: 8%
- Population Mitotic Cells (%) [12]: 55%
- Population Normal (%) [12]: 96%
- Population Pyknosed Nuclei (%) [12]: 7%
- Population Tubulin-Different-Phenotype (%) [12]: 67%
